In ChEMBL document CHEMBL1139657, “Isothiazoloquinolones containing functionalized aromatic hydrocarbons at the 7-position: synthesis and in vitro activity of a series of potent antibacterial agents with diminished cytotoxicity in human cells” (Bioorg Med Chem Lett, 2006):
Values after ≈ are worked out from the molar mass of the structure shown.

Experiments:
HEp-2 = assay: Cytotoxicity against human Hep2 laryngeal carcinoma cell line; type: functional
Escherichia coli = assay: Antimicrobial activity against Escherichia coli ATCC 25922; type: functional
Summary of the method: (§1)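 MIC taken as lowest concentration giving no visible bacterial growth after incubation at 37 °C for 18–24 h.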

Staphylococcus aureus [1] = assay: Antimicrobial activity against Staphylococcus aureus ATCC 29213; type: functional; summary of the method: as §1
Staphylococcus aureus [2] = assay: Antimicrobial activity against methicillin-resistant Staphylococcus aureus 700699; type: functional
Summary of the method: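 MIC taken as the lowest compound concentration preventing visible bacterial growth after incubation at 37 °C for 18–24 h.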

DNA gyrase = DNA gyrase (Escherichia coli, UniProt P0AES4+P0AES6); assay: Inhibitory activity against wild type Escherichia coli gyrase; type: protein-complex assay
[3] = target: DNA topoisomerase 4 subunit A (Staphylococcus aureus, UniProt P0C1U9); assay: Inhibitory activity against wild type Staphylococcus aureus topoisomerase 4
Chain of DNA topoisomerase 4 subunit A (P0C1U9 whole entry): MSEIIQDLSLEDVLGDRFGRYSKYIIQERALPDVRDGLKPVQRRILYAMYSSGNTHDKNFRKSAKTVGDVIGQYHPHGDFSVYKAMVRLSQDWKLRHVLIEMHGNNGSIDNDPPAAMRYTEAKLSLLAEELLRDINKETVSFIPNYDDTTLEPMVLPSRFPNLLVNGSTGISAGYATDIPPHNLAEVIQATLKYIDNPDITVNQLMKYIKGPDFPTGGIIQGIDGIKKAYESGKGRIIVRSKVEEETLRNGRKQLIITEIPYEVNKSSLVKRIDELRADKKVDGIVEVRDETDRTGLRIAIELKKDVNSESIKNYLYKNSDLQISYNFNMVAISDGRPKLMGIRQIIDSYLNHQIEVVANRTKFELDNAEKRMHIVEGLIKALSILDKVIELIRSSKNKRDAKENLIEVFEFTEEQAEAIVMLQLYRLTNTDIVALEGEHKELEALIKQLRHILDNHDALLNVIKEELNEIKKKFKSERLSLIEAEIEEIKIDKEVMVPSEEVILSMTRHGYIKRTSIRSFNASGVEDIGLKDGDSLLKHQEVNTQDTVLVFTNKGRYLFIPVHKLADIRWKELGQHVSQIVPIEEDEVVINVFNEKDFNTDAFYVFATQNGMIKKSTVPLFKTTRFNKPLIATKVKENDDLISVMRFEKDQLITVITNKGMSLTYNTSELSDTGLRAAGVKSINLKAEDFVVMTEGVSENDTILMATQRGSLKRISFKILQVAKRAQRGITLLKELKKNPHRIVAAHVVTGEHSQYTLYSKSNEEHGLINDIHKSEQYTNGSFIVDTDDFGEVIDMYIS

| Compound | CC50 (HEp-2) [µM] | MIC (Escherichia coli) [µg/mL] | MIC (Staphylococcus aureus [1]) [µg/mL] | MIC (Staphylococcus aureus [2]) [µg/mL] | IC50 (DNA gyrase) [µM] | IC50 [3] [µM] |
| --- | --- | --- | --- | --- | --- | --- |
| N#CCc1ccc(-c2cc3c(cc2F)c(=O)c2c(=O)[nH]sc2n3C2CC2)cc1 | 84 | 0.02 (≈ 0.0511 µM) | 0.002 (≈ 0.00511 µM) | 0.5 (≈ 1.28 µM) | – | – |
| O=c1[nH]sc2c1c(=O)c1cc(F)c(-c3cccc(C4CCCCN4)c3)cc1n2C1CC1 (configuration not stated) | 4 | 0.125 (≈ 0.287 µM) | 0.06 (≈ 0.138 µM) | 8 (≈ 18.4 µM) | 0.7 | 2.7 |
| CN(C)c1ccc(-c2cc3c(cc2F)c(=O)c2c(=O)[nH]sc2n3C2CC2)cc1 | 51 | 0.5 (≈ 1.26 µM) | 0.001 (≈ 0.00253 µM) | 4 (≈ 10.1 µM) | – | – |
| CN(C)c1cccc(-c2cc3c(cc2F)c(=O)c2c(=O)[nH]sc2n3C2CC2)c1 | > 100 | 2 (≈ 5.06 µM) | 0.06 (≈ 0.152 µM) | 32 (≈ 80.9 µM) | – | – |
| Nc1cccc(-c2cc3c(cc2F)c(=O)c2c(=O)[nH]sc2n3C2CC2)c1 | > 100 | 0.004 (≈ 0.0109 µM) | 0.008 (≈ 0.0218 µM) | 8 (≈ 21.8 µM) | 3.1 | 10 |
| COc1c(N2C[C@@H]3CCCN[C@@H]3C2)c(F)cc2c(=O)c(C(=O)O)cn(C3CC3)c12 [MOXIFLOXACIN] | > 100 | 0.015 (≈ 0.0374 µM) | 0.06 (≈ 0.149 µM) | 2 (≈ 4.98 µM) | – | – |
| N#Cc1cccc(-c2cc3c(cc2F)c(=O)c2c(=O)[nH]sc2n3C2CC2)c1 | > 100 | 0.03 (≈ 0.0795 µM) | 0.001 (≈ 0.00265 µM) | 0.125 (≈ 0.331 µM) | – | – |
| Nc1cc(-c2cc3c(cc2F)c(=O)c2c(=O)[nH]sc2n3C2CC2)ccc1F | 28 | 0.125 (≈ 0.324 µM) | 0.008 (≈ 0.0208 µM) | 0.5 (≈ 1.3 µM) | 0.3 | 10 |
| Nc1ccc(-c2cc3c(cc2F)c(=O)c2c(=O)[nH]sc2n3C2CC2)cc1 | 34 | 0.06 (≈ 0.163 µM) | 0.004 (≈ 0.0109 µM) | 0.5 (≈ 1.36 µM) | 0.3 | 12 |
| COc1cc(-c2cc3c(cc2F)c(=O)c2c(=O)[nH]sc2n3C2CC2)ccc1O | 4 | 0.06 (≈ 0.151 µM) | 0.001 (≈ 0.00251 µM) | 0.125 (≈ 0.314 µM) | – | – |
| O=C(O)c1cn(C2CC2)c2cc(N3CCNCC3)c(F)cc2c1=O [CIPROFLOXACIN] | > 100 | – | 0.25 (≈ 0.754 µM) | 32 (≈ 96.6 µM) | – | – |
| NCC(=O)Nc1ccc(-c2cc3c(cc2F)c(=O)c2c(=O)[nH]sc2n3C2CC2)cc1 | > 75 | 1 (≈ 2.36 µM) | 0.25 (≈ 0.589 µM) | 64 (≈ 151 µM) | – | – |
| O=c1[nH]sc2c1c(=O)c1cc(F)c(-c3ccc(F)cc3)cc1n2C1CC1 | > 100 | 0.25 (≈ 0.675 µM) | 0.03 (≈ 0.081 µM) | 32 (≈ 86.4 µM) | – | – |
| O=c1[nH]sc2c1c(=O)c1cc(F)c(-c3cccc(O)c3)cc1n2C1CC1 | > 100 | 0.06 (≈ 0.163 µM) | 0.004 (≈ 0.0109 µM) | 0.25 (≈ 0.679 µM) | 0.2 | 1.6 |
| COc1ccc(-c2cc3c(cc2F)c(=O)c2c(=O)[nH]sc2n3C2CC2)cc1 | 91 | 0.125 (≈ 0.327 µM) | 0.015 (≈ 0.0392 µM) | 2 (≈ 5.23 µM) | – | – |
| CO/N=C1\CN(c2nc3c(cc2F)c(=O)c(C(=O)O)cn3C2CC2)CC1CN (configuration not stated) [GEMIFLOXACIN] | 46 | 0.015 (≈ 0.0385 µM) | 0.03 (≈ 0.077 µM) | 2 (≈ 5.14 µM) | 0.5 | 0.3 |
| NCCc1ccc(-c2cc3c(cc2F)c(=O)c2c(=O)[nH]sc2n3C2CC2)cc1 | 11 | 0.06 (≈ 0.152 µM) | 0.02 (≈ 0.0506 µM) | > 64 | – | – |
| NC(=O)c1cccc(-c2cc3c(cc2F)c(=O)c2c(=O)[nH]sc2n3C2CC2)c1 | – | 0.125 (≈ 0.316 µM) | 0.008 (≈ 0.0202 µM) | 2 (≈ 5.06 µM) | – | – |
| O=c1[nH]sc2c1c(=O)c1cc(F)c(-c3cccc(CO)c3)cc1n2C1CC1 | – | 0.125 (≈ 0.327 µM) | 0.008 (≈ 0.0209 µM) | 2 (≈ 5.23 µM) | 0.5 | 8.2 |
